Source: ChEMBL document CHEMBL2331537, “Effective inhibition of acid and neutral ceramidases by novel B-13 and LCL-464 analogues” (Bioorg Med Chem, 2013)
The source made the active and inactive calls. No cut-off for these calls is given here.

Experiments:
MDA-MB-231 [1] = assay: Elevation of total ceramide level in human MDA-MB-231 cells at 50 uM after 24 hrs by LC-MS/MS analysis relative to control; assay type: functional
Outline: (§1)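 MDA-MB-231 cells were exposed to inhibitor for 24 h at 37 °C at the concentration given in each line. Lipids were extracted by modified Bligh & Dyer with 20 pmol C17-ceramide as internal standard. Analysis was positive-mode LC–MS/MS on a C18 column, isocratic acetonitrile/2-propanol 3:2 with 1% formic acid. Values are mean SD of three independent experiments versus control.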

[2] = molecular target: T1, Acid ceramidase (Homo sapiens) (UniProt Q13510); assay: Inhibition of human recombinant acid ceramidase using Acyl-NBD-C12-cer as substrate at 80 uM after 8 hrs by fluorescence assay
T1 sequence (whole entry): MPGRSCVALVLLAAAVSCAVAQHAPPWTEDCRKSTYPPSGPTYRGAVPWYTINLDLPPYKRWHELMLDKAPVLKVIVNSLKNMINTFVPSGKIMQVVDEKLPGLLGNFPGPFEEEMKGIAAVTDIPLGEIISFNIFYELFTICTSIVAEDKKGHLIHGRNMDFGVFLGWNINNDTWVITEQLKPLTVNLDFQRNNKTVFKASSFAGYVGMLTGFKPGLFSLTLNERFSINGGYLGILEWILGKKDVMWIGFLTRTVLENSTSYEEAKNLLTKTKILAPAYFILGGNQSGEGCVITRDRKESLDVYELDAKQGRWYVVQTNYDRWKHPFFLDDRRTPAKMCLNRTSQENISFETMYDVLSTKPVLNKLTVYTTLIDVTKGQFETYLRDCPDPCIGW
Outline: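 Recombinant human enzyme (60 total protein) was in 200 mM sodium acetate pH 4.5, 200 mM NaCl, 0.1% Triton X-100, DMSO <5% v/v. Final substrate was 15 and inhibitor 80, incubated 8 h at 37 °C. Reactions were quenched with chloroform/methanol 2:1 and NBD-fatty acid separated by TLC. Imaging used ex 430/em 550 nm; % hydrolysis versus no-inhibitor control, mean SD, three experiments.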

[3] = molecular target: Neutral ceramidase (Homo sapiens) (UniProt Q9NR71); assay: Inhibition of human recombinant neutral ceramidase using Acyl-NBD-C12-cer as substrate at 80 uM after 2 hrs by fluorescence assay
Outline: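 Recombinant human enzyme at 25 ng/mL final was in 200 mM sodium acetate pH 7.0, 200 mM NaCl, 0.1% Triton X-100. Final substrate was 15 and inhibitor 80, incubated 2 h at 37 °C. Reactions were chloroform/methanol quenched and cleaved/uncleaved NBD substrate resolved by TLC with fluorescence imaging. Values are % of no-inhibitor control, mean SD, three experiments.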

MDA-MB-231 [4] = assay: Elevation of C16-ceramide level in human MDA-MB-231 cells at 25 uM by LC-MS/MS analysis; assay type: functional, cell-based; outline: as §1
HL-60 = assay: Cytotoxicity against human HL60 cells assessed as growth inhibition by trypan blue dye exclusion assay
MDA-MB-231 [5] = assay: Elevation of C24-ceramide level in human MDA-MB-231 cells at 25 uM by LC-MS/MS analysis; assay type: functional, cell-based; outline: as §1
MDA-MB-231 [6] = assay: Elevation of total ceramide level in human MDA-MB-231 cells at 25 uM after 24 hrs by LC-MS/MS analysis relative to control; assay type: functional; outline: as §1
MDA-MB-231 [7] = assay: Elevation of C18-ceramide level in human MDA-MB-231 cells at 50 uM by LC-MS/MS analysis; assay type: functional, cell-based; outline: as §1
MDA-MB-231 [8] = assay: Elevation of C16-ceramide level in human MDA-MB-231 cells at 50 uM by LC-MS/MS analysis; assay type: functional, cell-based; outline: as §1
MDA-MB-231 [9] = assay: Elevation of C18-ceramide level in human MDA-MB-231 cells at 25 uM by LC-MS/MS analysis; assay type: functional, cell-based; outline: as §1
MDA-MB-231 [10] = assay: Elevation of C24-ceramide level in human MDA-MB-231 cells at 50 uM by LC-MS/MS analysis; assay type: functional, cell-based; outline: as §1
Alkaline ceramidase 2 = Alkaline ceramidase 2 (Homo sapiens, UniProt Q5QJU3); assay: Inhibition of alkaline ceramidase 2 in human HL-60 cells using 3H]C16-ceramide as substrate after 1 hr by liquid scintillation counting analysis; assay type: cell-based
MDA-MB-231 [11] = assay: Induction of apoptosis in human MDA-MB-231 cells assessed as increase in cytoplasmic histone-associated DNA fragment level at 25 to 50 uM after 24 hrs by ELISA relative to control; assay type: functional
Outline: (§2)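 Cells were seeded for 24 h, then treated 24 h in DMEM with compound or DMSO vehicle. Cytoplasmic histone-associated DNA fragments were measured photometrically by Cell Death Detection ELISA Plus, following the kit protocol. Values are % of control (mean S.D., n = 3); dose–response is read as optical density.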

MDA-MB-231 [12] = assay: Induction of apoptosis in human MDA-MB-231 cells assessed as increase in cytoplasmic histone-associated DNA fragment level after 24 hrs by ELISA; assay type: functional, cell-based; settings: MDA-MB-231, 24 h; outline: as §2

Chain of Neutral ceramidase (Homo sapiens) (Q9NR71 whole entry): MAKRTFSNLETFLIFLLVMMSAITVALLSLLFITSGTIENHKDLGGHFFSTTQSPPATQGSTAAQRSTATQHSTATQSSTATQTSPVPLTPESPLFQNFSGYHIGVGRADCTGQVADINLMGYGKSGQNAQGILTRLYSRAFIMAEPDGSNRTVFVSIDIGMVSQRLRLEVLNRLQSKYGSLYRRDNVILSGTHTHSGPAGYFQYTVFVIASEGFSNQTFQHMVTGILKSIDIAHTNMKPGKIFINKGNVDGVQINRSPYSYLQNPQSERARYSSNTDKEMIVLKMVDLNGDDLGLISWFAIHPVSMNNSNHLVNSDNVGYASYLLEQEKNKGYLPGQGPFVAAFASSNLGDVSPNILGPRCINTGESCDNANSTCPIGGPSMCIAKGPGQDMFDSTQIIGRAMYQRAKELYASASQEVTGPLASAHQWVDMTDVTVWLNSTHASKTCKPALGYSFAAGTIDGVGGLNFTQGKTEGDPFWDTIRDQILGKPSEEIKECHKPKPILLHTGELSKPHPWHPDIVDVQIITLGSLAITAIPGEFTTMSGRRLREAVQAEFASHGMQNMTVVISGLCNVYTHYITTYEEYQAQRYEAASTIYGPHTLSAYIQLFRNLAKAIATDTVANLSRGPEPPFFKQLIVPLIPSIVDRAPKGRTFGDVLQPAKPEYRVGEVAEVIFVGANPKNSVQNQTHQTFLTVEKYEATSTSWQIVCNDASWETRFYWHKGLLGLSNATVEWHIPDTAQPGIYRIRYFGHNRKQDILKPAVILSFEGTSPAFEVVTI

inhibition [2] | inhibition [3] | Structure (SMILES) | Activity (MDA-MB-231 [1]) | further results
Active | 30% | CN(C)CCCCCCCCCCCC(=O)N[C@H](CO)[C@H](O)c1ccc([N+](=O)[O-])cc1 | >=150% | 
inactive | inactive | CN(C)CCCCCCCCCCCC(=O)NCC(O)c1cccnc1 (racemic) | < 150% | 
inactive | inactive | CN(C)CCCCCCCCCCCC(=O)NCC(O)c1ccncc1 (racemic) | >=150% | 
60% | 8% | CCCCCCCCCCCCCC(=O)N[C@H](C)[C@@H](O)c1ccccc1 |  | IC50 (Alkaline ceramidase 2): 1 µM

Second part, the compound before the results:

Structure (SMILES) | inhibition [2] | inhibition [3] | Activity (MDA-MB-231 [1]) | further results
CCCCCCCCCCCCCC(=O)N[C@H](CO)[C@H](O)c1ccc([N+](=O)[O-])cc1 | Active |  | 350% | Activity (MDA-MB-231 [4]): inactive; IC50 (HL-60): 1.5 µM; Activity (MDA-MB-231 [5]): inactive; Activity (MDA-MB-231 [6]): 150%; Activity (MDA-MB-231 [7]): Active; Activity (MDA-MB-231 [8]): Active; Activity (MDA-MB-231 [9]): inactive; Activity (MDA-MB-231 [10]): Active
CCCCCCCCCCCCCC(=O)N[C@H](C(=O)O)[C@H](O)c1ccc([N+](=O)[O-])cc1 | Active | inactive | 150% | Activity (MDA-MB-231 [6]): 150%
CCCCCCCCCCCCCC(=O)NCC(O)c1ccccc1 (racemic) |  |  | >=150% | 
CCCCCCCCCCCCCC(=O)N[C@H](CO)C(=O)c1ccc([N+](=O)[O-])cc1 | Active | Active |  | 
CN(C)CCCCCCCCCCCC(=O)NCC(O)c1ccccc1 (racemic) |  |  | >=150% | 
C[C@@H](NC(=O)CCCCCCCCCCCN(C)C)[C@@H](O)c1ccccc1 |  |  | >=150% | 
CCCCCCCCCCCCCC(=O)N[C@H](CO)[C@H](O)c1ccc(N)cc1 | Active | Active | 300% | fold change (FC) (MDA-MB-231 [11]): 3; EC50 (MDA-MB-231 [12]): 59 µM; Activity (MDA-MB-231 [6]): 300%
